Measurements as given in ChEMBL document CHEMBL3751731, “Ferulic acid-carbazole hybrid compounds: Combination of cholinesterase inhibition, antioxidant and neuroprotection as multifunctional anti-Alzheimer agents” (Bioorg Med Chem, 2016).
Activity calls are given as the source filed them. No cut-off for these calls is given here.

Molecular target: Acetylcholinesterase (Electrophorus electricus, UniProt O42275)
Assay: Inhibition of electric eel AChE using ATC as substrate preincubated for 5 mins followed by substrate addition measured after 2 mins by Ellman's assay

Acetylcholinesterase (Electrophorus electricus, UniProt O42275), sequence (O42275 whole entry): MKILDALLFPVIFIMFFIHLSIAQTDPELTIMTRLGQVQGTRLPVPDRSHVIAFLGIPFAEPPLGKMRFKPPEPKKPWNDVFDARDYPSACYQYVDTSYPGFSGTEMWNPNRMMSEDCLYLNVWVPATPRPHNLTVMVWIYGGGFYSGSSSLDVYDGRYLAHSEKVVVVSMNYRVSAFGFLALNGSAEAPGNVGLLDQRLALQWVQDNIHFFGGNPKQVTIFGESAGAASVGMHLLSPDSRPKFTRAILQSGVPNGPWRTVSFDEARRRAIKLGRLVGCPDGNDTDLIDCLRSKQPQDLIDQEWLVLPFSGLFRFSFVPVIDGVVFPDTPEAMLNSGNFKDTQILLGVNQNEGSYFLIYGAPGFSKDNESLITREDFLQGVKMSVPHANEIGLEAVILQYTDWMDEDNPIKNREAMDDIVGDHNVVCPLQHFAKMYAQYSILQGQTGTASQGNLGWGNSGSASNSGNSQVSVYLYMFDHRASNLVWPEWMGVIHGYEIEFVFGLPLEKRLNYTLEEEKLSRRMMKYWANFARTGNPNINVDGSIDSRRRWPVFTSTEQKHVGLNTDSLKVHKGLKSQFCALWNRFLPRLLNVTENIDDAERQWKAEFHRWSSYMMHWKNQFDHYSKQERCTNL

| SMILES | IC50 |
| --- | --- |
| COc1cc(/C=C/C(=O)N(Cc2cccc3[nH]c4ccccc4c23)C2CCCC2)ccc1O | > 100 µM |
| COc1ccc2c(c1)[nH]c1cccc(CN(C(=O)/C=C/c3ccc(O)c(OC)c3)C(C)C)c12 | 58.2 µM |
| COc1cc(/C=C/C(=O)N(Cc2cccc3[nH]c4ccccc4c23)C(C)C)ccc1O | 11.1 µM |
| CCNCc1cccc2[nH]c3cc(Cl)ccc3c12 | 2.1 µM |

Molecular target: Acetylcholinesterase (Homo sapiens, UniProt P22303)
Sequence (P22303 whole entry): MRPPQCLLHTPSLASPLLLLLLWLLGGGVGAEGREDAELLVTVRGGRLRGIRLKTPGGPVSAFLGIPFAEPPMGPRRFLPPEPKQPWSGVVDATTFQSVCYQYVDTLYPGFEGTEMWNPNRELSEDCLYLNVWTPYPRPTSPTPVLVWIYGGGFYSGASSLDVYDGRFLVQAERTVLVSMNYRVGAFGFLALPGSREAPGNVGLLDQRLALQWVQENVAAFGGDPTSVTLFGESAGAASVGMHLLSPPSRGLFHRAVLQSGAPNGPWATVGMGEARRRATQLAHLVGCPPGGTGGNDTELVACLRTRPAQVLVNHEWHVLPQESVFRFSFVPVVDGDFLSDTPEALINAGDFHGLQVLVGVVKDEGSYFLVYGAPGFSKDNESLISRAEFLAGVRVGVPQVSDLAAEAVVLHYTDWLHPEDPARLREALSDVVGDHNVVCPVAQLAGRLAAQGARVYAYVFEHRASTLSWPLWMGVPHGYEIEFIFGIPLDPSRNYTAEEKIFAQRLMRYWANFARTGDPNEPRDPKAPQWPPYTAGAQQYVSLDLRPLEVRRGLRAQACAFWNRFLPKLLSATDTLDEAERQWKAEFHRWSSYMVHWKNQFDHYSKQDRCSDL
Assay: Inhibition of human AChE using ATC as substrate preincubated for 5 mins followed by substrate addition measured after 2 mins by Ellman's assay
Outline: (§1)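 Ellman's method with DTNB chromogen, acetylthiocholine (AChE) or butyrylthiocholine (BChE) iodide substrate, in potassium phosphate buffer pH 8.0 (KOH-adjusted). Compounds were diluted from ethanol stocks, with a top final concentration of 10^-4 M. At least five concentrations (normally 10^-4–10^-9 M) were run, each in triplicate, read at 412 nm at 25 °C. IC50 values are from inhibition curves, as means of at least three determinations.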

| SMILES | IC50 |
| --- | --- |
| COc1cc(/C=C/C(=O)N(Cc2cccc3[nH]c4ccccc4c23)C(C)C)ccc1O | 22 µM |
| CCNCc1cccc2[nH]c3cc(Cl)ccc3c12 | 5.1 µM |

Molecular target: Cholinesterase (Equus caballus, UniProt P81908)
Sequence (P81908 whole entry): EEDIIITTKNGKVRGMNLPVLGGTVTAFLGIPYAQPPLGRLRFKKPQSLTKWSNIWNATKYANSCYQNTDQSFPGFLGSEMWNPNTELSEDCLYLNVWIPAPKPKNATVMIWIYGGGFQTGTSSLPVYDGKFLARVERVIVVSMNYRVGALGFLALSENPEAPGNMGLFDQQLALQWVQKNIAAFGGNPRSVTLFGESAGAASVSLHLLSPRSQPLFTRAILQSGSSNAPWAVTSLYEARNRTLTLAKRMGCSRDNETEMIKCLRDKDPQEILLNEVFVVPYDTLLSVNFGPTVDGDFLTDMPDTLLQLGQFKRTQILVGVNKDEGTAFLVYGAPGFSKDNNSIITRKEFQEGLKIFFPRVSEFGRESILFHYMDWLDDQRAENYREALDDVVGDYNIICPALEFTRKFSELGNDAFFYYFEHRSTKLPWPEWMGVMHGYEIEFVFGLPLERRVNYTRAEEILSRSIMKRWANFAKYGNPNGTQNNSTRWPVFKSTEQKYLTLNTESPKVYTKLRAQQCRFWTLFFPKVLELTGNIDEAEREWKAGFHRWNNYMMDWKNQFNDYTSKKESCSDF
Assay: Inhibition of equine BChE using BTC as substrate preincubated for 5 mins followed by substrate addition measured after 2 mins by Ellman's assay

| SMILES | IC50 |
| --- | --- |
| COc1cc(/C=C/C(=O)N(Cc2cccc3[nH]c4ccccc4c23)C2CCCC2)ccc1O | 31.6 µM |
| COc1ccc2c(c1)[nH]c1cccc(CN(C(=O)/C=C/c3ccc(O)c(OC)c3)C(C)C)c12 | 13.9 µM |
| COc1cc(/C=C/C(=O)N(Cc2cccc3[nH]c4ccccc4c23)C(C)C)ccc1O | 12.7 µM |
| CCNCc1cccc2[nH]c3cc(Cl)ccc3c12 | 1.9 µM |

Molecular target: Cholinesterase (Homo sapiens, UniProt P06276)
Sequence (P06276 whole entry): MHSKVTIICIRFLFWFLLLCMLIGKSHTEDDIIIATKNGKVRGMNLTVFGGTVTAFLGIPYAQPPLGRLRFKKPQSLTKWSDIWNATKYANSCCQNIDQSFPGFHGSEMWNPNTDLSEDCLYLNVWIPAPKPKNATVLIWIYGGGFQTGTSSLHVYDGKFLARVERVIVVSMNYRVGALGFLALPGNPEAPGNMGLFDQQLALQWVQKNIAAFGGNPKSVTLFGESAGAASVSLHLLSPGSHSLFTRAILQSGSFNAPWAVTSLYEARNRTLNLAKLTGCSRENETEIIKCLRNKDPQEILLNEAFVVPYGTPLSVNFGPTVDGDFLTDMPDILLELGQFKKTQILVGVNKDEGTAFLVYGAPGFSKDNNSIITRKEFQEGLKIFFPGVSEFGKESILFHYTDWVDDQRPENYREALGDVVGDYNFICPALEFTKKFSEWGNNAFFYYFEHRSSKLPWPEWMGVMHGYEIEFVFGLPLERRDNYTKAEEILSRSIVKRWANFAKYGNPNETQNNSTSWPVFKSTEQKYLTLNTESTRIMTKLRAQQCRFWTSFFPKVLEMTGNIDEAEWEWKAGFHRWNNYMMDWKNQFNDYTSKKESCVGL
Assay: Inhibition of human BChE using BTC as substrate preincubated for 5 mins followed by substrate addition measured after 2 mins by Ellman's assay
Outline: as §1

| SMILES | IC50 |
| --- | --- |
| COc1cc(/C=C/C(=O)N(Cc2cccc3[nH]c4ccccc4c23)C(C)C)ccc1O | 9 µM |
| CCNCc1cccc2[nH]c3cc(Cl)ccc3c12 | 7.9 µM |

System: not listed separately
Assay: Antioxidant activity assessed as DPPH radical scavenging activity at 100 uM after 4 hrs by UV spectrophotometric analysis
Format: physicochemical
Outline: (§2)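 DPPH radical at 0.1 mM in ethanol. Test compounds were in ethanol at 1–100 µM (1, 2, 10, 50, 100). Mixture lines used an equimolar (1:1) blend with ferulic acid. Absorbance was read at 517 nm before addition (Abs0) and after 4 h once stable (Abst). Scavenging % = (1 − Abst/Abs0) × 100.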

| SMILES | Activity |
| --- | --- |
| COc1cc(/C=C/C(=O)N(Cc2cccc3[nH]c4ccccc4c23)C2CCCC2)ccc1O | 90.3% |
| COc1ccc2c(c1)[nH]c1cccc(CN(C(=O)/C=C/c3ccc(O)c(OC)c3)C(C)C)c12 | 98% |
| COc1cc(/C=C/C(=O)N(Cc2cccc3[nH]c4ccccc4c23)C(C)C)ccc1O | 90.9% |

System: not listed separately
Assay: Antioxidant activity assessed as DPPH radical scavenging activity at 50 uM after 4 hrs by UV spectrophotometric analysis
Format: physicochemical
Outline: as §2

| SMILES | Activity |
| --- | --- |
| COc1cc(/C=C/C(=O)N(Cc2cccc3[nH]c4ccccc4c23)C2CCCC2)ccc1O | 85.7% |
| COc1ccc2c(c1)[nH]c1cccc(CN(C(=O)/C=C/c3ccc(O)c(OC)c3)C(C)C)c12 | 72.9% |
| COc1cc(/C=C/C(=O)N(Cc2cccc3[nH]c4ccccc4c23)C(C)C)ccc1O | 84.5% |

System: not listed separately
Assay: Antioxidant activity assessed as DPPH radical scavenging activity at 10 uM after 4 hrs by UV spectrophotometric analysis
Format: physicochemical
Outline: as §2

| SMILES | Activity |
| --- | --- |
| COc1cc(/C=C/C(=O)N(Cc2cccc3[nH]c4ccccc4c23)C2CCCC2)ccc1O | 66.6% |
| COc1ccc2c(c1)[nH]c1cccc(CN(C(=O)/C=C/c3ccc(O)c(OC)c3)C(C)C)c12 | 68.2% |
| COc1cc(/C=C/C(=O)N(Cc2cccc3[nH]c4ccccc4c23)C(C)C)ccc1O | 68.9% |

System: not listed separately
Assay: Antioxidant activity assessed as DPPH radical scavenging activity at 2 uM after 4 hrs by UV spectrophotometric analysis
Format: physicochemical
Outline: as §2

| SMILES | Activity |
| --- | --- |
| COc1cc(/C=C/C(=O)N(Cc2cccc3[nH]c4ccccc4c23)C2CCCC2)ccc1O | 54.5% |
| COc1ccc2c(c1)[nH]c1cccc(CN(C(=O)/C=C/c3ccc(O)c(OC)c3)C(C)C)c12 | 55% |
| COc1cc(/C=C/C(=O)N(Cc2cccc3[nH]c4ccccc4c23)C(C)C)ccc1O | 56.2% |

System: not listed separately
Assay: Antioxidant activity assessed as DPPH radical scavenging activity at 1 uM after 4 hrs by UV spectrophotometric analysis
Format: physicochemical
Outline: as §2

| SMILES | Activity |
| --- | --- |
| COc1cc(/C=C/C(=O)N(Cc2cccc3[nH]c4ccccc4c23)C2CCCC2)ccc1O | 25.9% |
| COc1ccc2c(c1)[nH]c1cccc(CN(C(=O)/C=C/c3ccc(O)c(OC)c3)C(C)C)c12 | 45.1% |
| COc1cc(/C=C/C(=O)N(Cc2cccc3[nH]c4ccccc4c23)C(C)C)ccc1O | 44.1% |

System: not listed separately
Assay: Antioxidant activity assessed as DPPH radical scavenging activity at 100 uM after 4 hrs by UV spectrophotometric analysis in presence of ferulic acid
Format: physicochemical
Outline: as §2

| SMILES | Activity |
| --- | --- |
| CCNCc1cccc2[nH]c3cc(Cl)ccc3c12 | 93.2% |

System: not listed separately
Assay: Antioxidant activity assessed as DPPH radical scavenging activity at 50 uM after 4 hrs by UV spectrophotometric analysis in presence of ferulic acid
Format: physicochemical
Outline: as §2

| SMILES | Activity |
| --- | --- |
| CCNCc1cccc2[nH]c3cc(Cl)ccc3c12 | 71.4% |

System: not listed separately
Assay: Antioxidant activity assessed as DPPH radical scavenging activity at 10 uM after 4 hrs by UV spectrophotometric analysis in presence of ferulic acid
Format: physicochemical
Outline: as §2

| SMILES | Activity |
| --- | --- |
| CCNCc1cccc2[nH]c3cc(Cl)ccc3c12 | 60.1% |

System: not listed separately
Assay: Antioxidant activity assessed as DPPH radical scavenging activity at 2 uM after 4 hrs by UV spectrophotometric analysis in presence of ferulic acid
Format: physicochemical
Outline: as §2

| SMILES | Activity |
| --- | --- |
| CCNCc1cccc2[nH]c3cc(Cl)ccc3c12 | 44.7% |

System: not listed separately
Assay: Antioxidant activity assessed as DPPH radical scavenging activity at 1 uM after 4 hrs by UV spectrophotometric analysis in presence of ferulic acid
Format: physicochemical
Outline: as §2

| SMILES | Activity |
| --- | --- |
| CCNCc1cccc2[nH]c3cc(Cl)ccc3c12 | 31.6% |

System: not listed separately
Assay: Antioxidant activity assessed as galvinoxyl radical scavenging activity at 100 uM after 19 hrs by UV spectrophotometric analysis
Format: physicochemical
Outline: (§3)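 Galvinoxyl radical at 2 µM in ethanol, with compounds in ethanol at 1, 2, 10, 50 or 100 µM. Mixture lines used an equimolar (1:1) blend with ferulic acid. A428 was recorded before addition and after 19 h once stable. Percent radical scavenged = (1 − Abst/Abs0) × 100.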

| SMILES | Activity |
| --- | --- |
| COc1cc(/C=C/C(=O)N(Cc2cccc3[nH]c4ccccc4c23)C2CCCC2)ccc1O | 90.3% |
| COc1ccc2c(c1)[nH]c1cccc(CN(C(=O)/C=C/c3ccc(O)c(OC)c3)C(C)C)c12 | 87.2% |
| COc1cc(/C=C/C(=O)N(Cc2cccc3[nH]c4ccccc4c23)C(C)C)ccc1O | 90.8% |

System: not listed separately
Assay: Antioxidant activity assessed as galvinoxyl radical scavenging activity at 50 uM after 19 hrs by UV spectrophotometric analysis
Format: physicochemical
Outline: as §3

| SMILES | Activity |
| --- | --- |
| COc1cc(/C=C/C(=O)N(Cc2cccc3[nH]c4ccccc4c23)C2CCCC2)ccc1O | 85.7% |
| COc1ccc2c(c1)[nH]c1cccc(CN(C(=O)/C=C/c3ccc(O)c(OC)c3)C(C)C)c12 | 51.7% |
| COc1cc(/C=C/C(=O)N(Cc2cccc3[nH]c4ccccc4c23)C(C)C)ccc1O | 87.5% |

System: not listed separately
Assay: Antioxidant activity assessed as galvinoxyl radical scavenging activity at 10 uM after 19 hrs by UV spectrophotometric analysis
Format: physicochemical
Outline: as §3

| SMILES | Activity |
| --- | --- |
| COc1cc(/C=C/C(=O)N(Cc2cccc3[nH]c4ccccc4c23)C2CCCC2)ccc1O | 66.6% |
| COc1ccc2c(c1)[nH]c1cccc(CN(C(=O)/C=C/c3ccc(O)c(OC)c3)C(C)C)c12 | 23.4% |
| COc1cc(/C=C/C(=O)N(Cc2cccc3[nH]c4ccccc4c23)C(C)C)ccc1O | 68% |

System: not listed separately
Assay: Antioxidant activity assessed as galvinoxyl radical scavenging activity at 2 uM after 19 hrs by UV spectrophotometric analysis
Format: physicochemical
Outline: as §3

| SMILES | Activity |
| --- | --- |
| COc1cc(/C=C/C(=O)N(Cc2cccc3[nH]c4ccccc4c23)C2CCCC2)ccc1O | 54.5% |
| COc1ccc2c(c1)[nH]c1cccc(CN(C(=O)/C=C/c3ccc(O)c(OC)c3)C(C)C)c12 | 8% |
| COc1cc(/C=C/C(=O)N(Cc2cccc3[nH]c4ccccc4c23)C(C)C)ccc1O | 55.2% |

System: not listed separately
Assay: Antioxidant activity assessed as galvinoxyl radical scavenging activity at 1 uM after 19 hrs by UV spectrophotometric analysis
Format: physicochemical
Outline: as §3

| SMILES | Activity |
| --- | --- |
| COc1cc(/C=C/C(=O)N(Cc2cccc3[nH]c4ccccc4c23)C2CCCC2)ccc1O | 25.9% |
| COc1ccc2c(c1)[nH]c1cccc(CN(C(=O)/C=C/c3ccc(O)c(OC)c3)C(C)C)c12 | 1.1% |
| COc1cc(/C=C/C(=O)N(Cc2cccc3[nH]c4ccccc4c23)C(C)C)ccc1O | 24.1% |

System: not listed separately
Assay: Antioxidant activity assessed as galvinoxyl radical scavenging activity at 100 uM after 19 hrs in presence of ferulic acid by UV spectrophotometric analysis
Format: physicochemical
Outline: as §3

| SMILES | Activity |
| --- | --- |
| CCNCc1cccc2[nH]c3cc(Cl)ccc3c12 | 83.2% |

System: not listed separately
Assay: Antioxidant activity assessed as galvinoxyl radical scavenging activity at 50 uM after 19 hrs in presence of ferulic acid by UV spectrophotometric analysis
Format: physicochemical
Outline: as §3

| SMILES | Activity |
| --- | --- |
| CCNCc1cccc2[nH]c3cc(Cl)ccc3c12 | 51.4% |

System: not listed separately
Assay: Antioxidant activity assessed as galvinoxyl radical scavenging activity at 10 uM after 19 hrs in presence of ferulic acid by UV spectrophotometric analysis
Format: physicochemical
Outline: as §3

| SMILES | Activity |
| --- | --- |
| CCNCc1cccc2[nH]c3cc(Cl)ccc3c12 | 30.1% |

System: not listed separately
Assay: Antioxidant activity assessed as galvinoxyl radical scavenging activity at 2 uM after 19 hrs in presence of ferulic acid by UV spectrophotometric analysis
Format: physicochemical
Outline: as §3

| SMILES | Activity |
| --- | --- |
| CCNCc1cccc2[nH]c3cc(Cl)ccc3c12 | 14.7% |

System: not listed separately
Assay: Antioxidant activity assessed as galvinoxyl radical scavenging activity at 1 uM after 19 hrs in presence of ferulic acid by UV spectrophotometric analysis
Format: physicochemical
Outline: as §3

| SMILES | Activity |
| --- | --- |
| CCNCc1cccc2[nH]c3cc(Cl)ccc3c12 | 11% |

System: PC-12
Assay: Neuroprotective effect in rat PC12 cells assessed as alleviation of H2O2-induced toxicity at 1:1 compound to ferulic acid molar ratio after 24 hrs by MTT assay
Format: functional, cell-based
Outline: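 PC12 cells (F-12, 10% FBS, 37 °C, 5% CO₂; 2000 cells/well, 24 h pre-culture) were co-treated with compound (0.1, 1, 10, 50; DMSO <0.5%) and H₂O₂ for 24 h. The mixture line used a 1:1 molar blend with ferulic acid. MTT for 4 h, formazan dissolved in DMSO, A540, blank-subtracted. Viability is % of control; three independent trials, mean ± SEM.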

| SMILES | Activity |
| --- | --- |
| CCNCc1cccc2[nH]c3cc(Cl)ccc3c12 | Active |

System: PC-12
Assay: Neuroprotective effect in rat PC12 cells assessed as alleviation of amyloid beta 42-induced toxicity at 1:1 compound to ferulic acid molar ratio after 24 hrs by MTT assay
Format: functional, cell-based
Outline: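 Aβ42 was dissolved in hexafluoroisopropanol, dried to a film, taken up in F-12 and held at 4 °C for 24 h. PC12 cells (2000/well, 24 h pre-culture) were co-treated with this Aβ42 and compound (0.1–50; DMSO <0.5%) for 24 h. The mixture line used a 1:1 blend with ferulic acid. MTT for 4 h, A540; % of control, three independent trials, mean ± SEM.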

| SMILES | Activity |
| --- | --- |
| CCNCc1cccc2[nH]c3cc(Cl)ccc3c12 | inactive |
